The text below walks through data of ChEMBL document CHEMBL3525967, “In vitro glucuronidation of the antibacterial triclocarban and its oxidative metabolites” (Drug Metab Dispos, 2012).

The target in data set [1] is T1, UDP-glucuronosyltransferase 1A6 (Homo sapiens, UniProt P19224).
T1 sequence (P19224 whole entry): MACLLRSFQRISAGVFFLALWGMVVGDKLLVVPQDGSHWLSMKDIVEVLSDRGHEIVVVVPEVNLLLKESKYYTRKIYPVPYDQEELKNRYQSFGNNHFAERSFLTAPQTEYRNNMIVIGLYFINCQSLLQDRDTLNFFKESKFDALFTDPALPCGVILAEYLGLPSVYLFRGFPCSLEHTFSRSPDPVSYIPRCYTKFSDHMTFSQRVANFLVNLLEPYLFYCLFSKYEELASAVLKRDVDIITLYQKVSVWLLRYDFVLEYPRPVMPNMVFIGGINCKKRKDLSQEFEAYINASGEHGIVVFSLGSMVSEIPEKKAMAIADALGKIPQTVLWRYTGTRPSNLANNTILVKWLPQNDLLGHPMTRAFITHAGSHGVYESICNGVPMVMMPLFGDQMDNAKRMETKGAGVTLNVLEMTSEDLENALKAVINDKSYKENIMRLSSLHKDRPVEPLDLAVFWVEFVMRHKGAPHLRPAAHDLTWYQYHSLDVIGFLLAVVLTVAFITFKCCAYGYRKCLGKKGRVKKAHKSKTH
Nature of the data set: Drug metabolism assessed as human UGT1A6-mediated N-glucuronide-triclocarban formation expressed in baculovirus infected insect sf9 cells incubated for 5 mins prior to UDPGA addition measured after 5 to 30 mins by LC-UV analysis. It is filed as ADME. The essentials: (§1)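 Microsomes or UGT Supersomes (5 µg protein) were held 15 min on ice with alamethicin in 100 mM potassium phosphate pH 7.4. TCC was added at 10 µM (2% DMSO) with 10 mM MgCl2 and 10 mM saccharolactone, pre-warmed 5 min at 37 °C, then started with UDPGA. Samples at 5, 10, 15 and 30 min were quenched in ACN. Product was read by LC-UV at 265 nm; rate came from regression over time, three incubations.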

Data set [2] deals with T2, UDP-glucuronosyltransferase 1A7 (Homo sapiens, UniProt Q9HAW7).
T2 sequence (Q9HAW7 whole entry): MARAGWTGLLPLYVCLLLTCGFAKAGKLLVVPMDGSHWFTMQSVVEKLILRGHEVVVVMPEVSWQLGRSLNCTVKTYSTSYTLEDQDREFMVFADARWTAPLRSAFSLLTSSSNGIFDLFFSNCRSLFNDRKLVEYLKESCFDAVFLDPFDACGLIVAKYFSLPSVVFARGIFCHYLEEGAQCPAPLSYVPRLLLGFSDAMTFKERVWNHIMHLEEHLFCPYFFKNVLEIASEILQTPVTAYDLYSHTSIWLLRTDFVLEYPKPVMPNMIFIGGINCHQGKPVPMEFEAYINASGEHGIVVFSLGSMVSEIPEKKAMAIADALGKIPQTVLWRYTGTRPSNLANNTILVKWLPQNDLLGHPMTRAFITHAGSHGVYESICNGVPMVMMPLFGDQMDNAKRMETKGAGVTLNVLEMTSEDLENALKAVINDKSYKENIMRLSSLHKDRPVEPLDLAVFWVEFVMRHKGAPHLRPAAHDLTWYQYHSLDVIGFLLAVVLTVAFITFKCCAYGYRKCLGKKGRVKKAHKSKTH
Nature of the data set: Drug metabolism assessed as human UGT1A7-mediated N-glucuronide-triclocarban formation expressed in baculovirus infected insect sf9 cells incubated for 5 mins prior to UDPGA addition measured after 5 to 30 mins by LC-UV analysis. It is filed as ADME. The essentials: as §1

A short description of data set [3]: Drug excretion in Swiss webster mouse urine assessed as 2'-O-glucuronide-triclocarban formation at 5 mg/kg, po by LC-MS analysis. It is filed as ADME, organism-based. To be noted: in vivo. Details: dose 5 mg/kg, route oral. The essentials:
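Mice were housed two per metabolic cage, with blank urine collected over the 24 h before dosing. TCC was given by oral gavage as a 1 mg/mL solution in 20/80 DMSO/PEG400 (v/v) at 5 mg/kg. Urine was collected at 0-24 h and 24-48 h and analysed by online LC-MS. Values are the mean of two independent experiments.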

A short description of data set [4]: Drug excretion in Sprague-Dawley rat urine assessed as N-glucuronide-triclocarban formation at 1 mg/kg, po by LC-MS analysis. Also noted: dose 1 mg/kg, route oral. The settings on record: in vivo. It is filed as ADME, organism-based.
Data set [5] addresses T3, UDP-glucuronosyltransferase 1A3 (Homo sapiens, UniProt P35503).
T3 sequence (P35503 whole entry): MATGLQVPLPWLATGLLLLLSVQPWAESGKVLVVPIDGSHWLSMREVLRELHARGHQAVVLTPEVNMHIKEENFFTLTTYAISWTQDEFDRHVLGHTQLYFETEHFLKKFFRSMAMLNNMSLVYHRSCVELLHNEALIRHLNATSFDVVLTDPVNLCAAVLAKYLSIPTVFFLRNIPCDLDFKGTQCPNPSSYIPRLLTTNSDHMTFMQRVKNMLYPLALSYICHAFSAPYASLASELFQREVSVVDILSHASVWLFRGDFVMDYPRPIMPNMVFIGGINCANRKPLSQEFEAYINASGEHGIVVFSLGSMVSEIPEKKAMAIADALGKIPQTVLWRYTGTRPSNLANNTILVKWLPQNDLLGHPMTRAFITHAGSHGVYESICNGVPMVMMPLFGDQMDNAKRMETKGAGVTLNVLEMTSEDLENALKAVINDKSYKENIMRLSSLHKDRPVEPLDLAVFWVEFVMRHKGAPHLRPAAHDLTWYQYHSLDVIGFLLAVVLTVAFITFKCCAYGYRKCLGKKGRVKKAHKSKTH
Nature of the data set: Drug metabolism assessed as human UGT1A3-mediated N'-glucuronide-triclocarban formation expressed in baculovirus infected insect sf9 cells incubated for 5 mins prior to UDPGA addition measured after 5 to 30 mins by LC-UV analysis. It counts as ADME. The essentials:
as §1

In data set [6] the target is T4, UDP-glucuronosyltransferase 1A4 (Homo sapiens, UniProt P22310).
T4 sequence (P22310 whole entry): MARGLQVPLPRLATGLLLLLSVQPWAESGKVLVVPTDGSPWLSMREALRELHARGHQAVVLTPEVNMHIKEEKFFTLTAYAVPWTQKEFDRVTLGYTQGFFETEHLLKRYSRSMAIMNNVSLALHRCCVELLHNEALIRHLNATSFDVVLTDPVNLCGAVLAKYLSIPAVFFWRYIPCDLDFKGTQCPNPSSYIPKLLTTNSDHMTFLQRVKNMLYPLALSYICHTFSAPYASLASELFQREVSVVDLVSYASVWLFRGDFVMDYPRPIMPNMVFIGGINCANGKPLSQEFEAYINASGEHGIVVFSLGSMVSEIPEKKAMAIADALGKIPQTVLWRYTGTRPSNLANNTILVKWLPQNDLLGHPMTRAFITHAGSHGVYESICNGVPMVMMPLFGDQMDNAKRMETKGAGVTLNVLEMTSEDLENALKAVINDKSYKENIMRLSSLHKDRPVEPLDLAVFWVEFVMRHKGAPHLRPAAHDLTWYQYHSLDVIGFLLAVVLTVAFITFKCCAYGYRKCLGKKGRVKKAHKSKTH
Put plainly: Drug metabolism assessed as human UGT1A4-mediated N'-glucuronide-triclocarban formation expressed in baculovirus infected insect sf9 cells incubated for 5 mins prior to UDPGA addition measured after 5 to 30 mins by LC-UV analysis. It counts as ADME. The essentials: as §1

Data set [7] concerns the target T1, UDP-glucuronosyltransferase 1A6. Nature of the data set: Drug metabolism assessed as human UGT1A6-mediated N'-glucuronide-triclocarban formation expressed in baculovirus infected insect sf9 cells incubated for 5 mins prior to UDPGA addition measured after 5 to 30 mins by LC-UV analysis. It counts as ADME. The essentials: as §1

For `O=C(Nc1ccc(Cl)cc1)Nc1ccc(Cl)c(Cl)c1` [TRICLOCARBAN], the Drug metabolism result in data set [1], in data set [2], in data set [5], in data set [6] and in data set [7] was “metabolite_not_detected” each time. Further, the Drug excretion entry is recorded as “metabolite_detected” in data set [3] and “metabolite_not_detected” in data set [4].
